Experimental data as given in ChEMBL document CHEMBL3045304, “Sesquiterpene lactones with potential use as natural herbicide models. 2. guaianolides” (2000).
The source made the active and inactive calls. No cut-off for these calls is given here.

Assays:
[1] = tested on: Allium cepa; test: Inhibition of germination of Allium cepa cv. Valenciana (onion) at 0.1 mM or 1 mM after 5 days relative to untreated control; type: functional
[2] = tested on: Triticum aestivum; test: Inhibition of root length of Triticum aestivum cv. Cortex (wheat) at 0.1 mM or 1 mM after 5 days relative to untreated control; type: functional
Outline: (§1)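 Wheat: 10 seeds per dish on filter paper with 5 mL test solution, 5 days in the dark at 25 °C, 10 replicates per concentration. Stock test solutions were 10^-3 or 10^-4 M in 10 mM MES, with lower levels made by dilution, all at pH 6.0. Parallel controls were run. Output is % difference from control.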

[3] = tested on: Triticum aestivum; test: Inhibition of hypocotyl length of Triticum aestivum cv. Cortex (wheat) at 0.1 mM or 1 mM after 5 days relative to untreated control; type: functional; outline: as §1
[4] = tested on: Triticum aestivum; test: Inhibition of germination of Triticum aestivum cv. Cortex (wheat) at 0.1 mM or 1 mM after 5 days relative to untreated control; type: functional; outline: as §1
[5] = tested on: Solanum lycopersicum; test: Inhibition of hypocotyl length of Solanum lycopersicum cv. Tres Cantos (tomato) at 0.1 mM or 1 mM after 5 days relative to untreated control; type: functional
Outline: (§2)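 Lettuce and tomato seeds, 25 per dish on filter paper, received 5 mL test solution. Incubation was 5 days in the dark at 25 °C, with four replicates per concentration. Solutions were made at 10^-3 or 10^-4 M in 10 mM MES, diluted serially, and adjusted to pH 6.0. Parallel controls were run. Results are % difference from control.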

[6] = tested on: Solanum lycopersicum; test: Inhibition of root length of Solanum lycopersicum cv. Tres Cantos (tomato) at 0.1 mM or 1 mM after 5 days relative to untreated control; type: functional; outline: as §2
[7] = tested on: Lepidium sativum; test: Inhibition of hypocotyl length of Lepidium sativum at 0.1 mM or 1 mM after 5 days relative to untreated control; type: functional
[8] = tested on: Allium cepa; test: Inhibition of root length of Allium cepa cv. Valenciana (onion) at 0.1 mM or 1 mM after 5 days relative to untreated control; type: functional
[9] = tested on: Triticum aestivum; test: Stimulation of hypocotyl length of Triticum aestivum cv. Cortex (wheat) at 0.1 mM or 1 mM after 5 days relative to untreated control; type: functional; outline: as §1
[10] = tested on: Allium cepa; test: Stimulation of germination of Allium cepa cv. Valenciana (onion) at 0.1 mM or 1 mM after 5 days relative to untreated control; type: functional
[11] = tested on: Triticum aestivum; test: Stimulation of root length of Triticum aestivum cv. Cortex (wheat) at 0.1 mM or 1 mM after 5 days relative to untreated control; type: functional; outline: as §1
[12] = tested on: Solanum lycopersicum; test: Inhibition of germination of Solanum lycopersicum cv. Tres Cantos (tomato) at 0.1 mM or 1 mM after 5 days relative to untreated control; type: functional; outline: as §2
[13] = tested on: Lactuca sativa; test: Inhibition of hypocotyl length of Lactuca sativa cv. Roman (lettuce) at 0.1 mM or 1 mM after 5 days relative to untreated control; type: functional; outline: as §2
[14] = tested on: Lactuca sativa; test: Inhibition of root length of Lactuca sativa cv. Roman (lettuce) at 0.1 mM or 1 mM after 5 days relative to untreated control; type: functional; outline: as §2
[15] = tested on: Lactuca sativa; test: Inhibition of germination of Lactuca sativa cv. Roman (lettuce) at 0.1 mM or 1 mM after 5 days relative to untreated control; type: functional; outline: as §2
[16] = tested on: Triticum aestivum; test: Stimulation of germination of Triticum aestivum cv. Cortex (wheat) at 0.1 mM or 1 mM after 5 days relative to untreated control; type: functional; outline: as §1
[17] = tested on: Solanum lycopersicum; test: Stimulation of hypocotyl length of Solanum lycopersicum cv. Tres Cantos (tomato) at 0.1 mM or 1 mM after 5 days relative to untreated control; type: functional; outline: as §2
[18] = tested on: Solanum lycopersicum; test: Stimulation of root length of Solanum lycopersicum cv. Tres Cantos (tomato) at 0.1 mM or 1 mM after 5 days relative to untreated control; type: functional; outline: as §2
[19] = tested on: Solanum lycopersicum; test: Stimulation of germination of Solanum lycopersicum cv. Tres Cantos (tomato) at 0.1 mM or 1 mM after 5 days relative to untreated control; type: functional; outline: as §2
[20] = tested on: Lepidium sativum; test: Stimulation of hypocotyl length of Lepidium sativum at 0.1 mM or 1 mM after 5 days relative to untreated control; type: functional
[21] = tested on: Lepidium sativum; test: Stimulation of root length of Lepidium sativum at 0.1 mM or 1 mM after 5 days relative to untreated control; type: functional
[22] = tested on: Lactuca sativa; test: Stimulation of root length of Lactuca sativa cv. Roman (lettuce) at 0.1 mM or 1 mM after 5 days relative to untreated control; type: functional; outline: as §2
[23] = tested on: Lactuca sativa; test: Stimulation of hypocotyl length of Lactuca sativa cv. Roman (lettuce) at 0.1 mM or 1 mM after 5 days relative to untreated control; type: functional; outline: as §2
[24] = tested on: Lactuca sativa; test: Stimulation of germination of Lactuca sativa cv. Roman (lettuce) at 0.1 mM or 1 mM after 5 days relative to untreated control; type: functional; outline: as §2
[25] = tested on: Lepidium sativum; test: Inhibition of root length of Lepidium sativum at 0.1 mM or 1 mM after 4 days relative to untreated control
[26] = tested on: Lepidium sativum; test: Inhibition of germination of Lepidium sativum at 0.1 mM or 1 mM after 4 days relative to untreated control
[27] = tested on: Allium cepa; test: Stimulation of root length of Allium cepa cv. Valenciana (onion) at 0.1 mM or 1 mM after 7 days relative to untreated control
[28] = tested on: Allium cepa; test: Inhibition of hypocotyl length of Allium cepa cv. Valenciana (onion) at 0.1 mM or 1 mM after 7 days relative to untreated control
[29] = tested on: Allium cepa; test: Stimulation of hypocotyl length of Allium cepa cv. Valenciana (onion) at 0.1 mM or 1 mM after 7 days relative to untreated control
[30] = tested on: Allium cepa; test: Inhibition of hypocotyl length of Allium cepa cv. Valenciana (onion) at 0.1 mM or 1 mM after 5 days relative to untreated control; type: functional
[31] = tested on: Allium cepa; test: Stimulation of hypocotyl length of Allium cepa cv. Valenciana (onion) at 0.1 mM or 1 mM after 5 days relative to untreated control; type: functional
[32] = tested on: Allium cepa; test: Stimulation of root length of Allium cepa cv. Valenciana (onion) at 0.1 mM or 1 mM after 5 days relative to untreated control; type: functional
[33] = tested on: Lepidium sativum; test: Inhibition of germination of Lepidium sativum at 0.1 mM or 1 mM after 5 days relative to untreated control; type: functional
[34] = tested on: Lepidium sativum; test: Inhibition of germination of Lepidium sativum at 0.1 mM or 1 mM after 4 days relative to untreated control; set-up: scale not given: the % may be the effect or the level left
[35] = tested on: Lepidium sativum; test: Inhibition of hypocotyl length of Lepidium sativum at 0.1 mM or 1 mM after 4 days relative to untreated control
[36] = tested on: Allium cepa; test: Stimulation of germination of Allium cepa cv. Valenciana (onion) at 0.1 mM or 1 mM after 7 days relative to untreated control

Compound | inhibition [1] | inhibition [5] | inhibition [6] | inhibition [7] | inhibition [8] | Activity [9] | Activity [10] | Activity [11] | inhibition (INH) [12] [%] | inhibition (INH) [13] [%] | inhibition [15] | Activity [16] | Activity [17] | Activity [18] | Activity [19] | Activity [20] | Activity [21] | Activity [22] | Activity [23] [%] | Activity [24] | also measured
C=C1CC[C@H]2C(=C)CC[C@@H]3[C@H](OC(=O)[C@]3(O)CO)[C@@H]12 | inactive | inactive | inactive | inactive | inactive | inactive | inactive | inactive | <20 | <20 | inactive | <20% | inactive | inactive | <20% | inactive | inactive | inactive | <20 | inactive | inhibition [2]: inactive; inhibition [3]: inactive; inhibition (INH) [4]: <20%; inhibition [14]: inactive; inhibition [25]: inactive; Activity [26]: inactive; inhibition [26]: inactive; Activity [27]: inactive; inhibition [28]: inactive; Activity [29]: inactive
C=C1C(=O)O[C@H]2[C@H]1C[C@@H](O)C(=C)[C@@H]1C[C@@H](O)C(=C)[C@@]12O | inactive | inactive | inactive | inactive | inactive | 20% | inactive | 20% | <20 | <20 | inactive | inactive | inactive | inactive | <20% | inactive | inactive | 20% | <20 | inactive | inhibition (INH) [2]: 20%; inhibition (INH) [3]: 20%; inhibition [4]: inactive; inhibition (INH) [14]: 20%; inhibition [25]: inactive; Activity [26]: inactive; inhibition [26]: inactive; Activity [27]: inactive; inhibition [28]: inactive; Activity [29]: inactive
C=C1CC[C@H]2[C@H](C)C(=O)O[C@@H]2[C@@]2(O)C(=C)[C@H](O)C[C@@H]12 | inactive | inactive | inactive | inactive | inactive | 20% | inactive | inactive | – | 20 | inactive | inactive | inactive | inactive | inactive | inactive | inactive | <20% | 20 | inactive | inhibition [2]: inactive; inhibition (INH) [3]: 20%; inhibition [4]: inactive; inhibition [12]: inactive; inhibition (INH) [14]: <20%; inhibition [25]: inactive; Activity [26]: inactive; inhibition [26]: inactive; Activity [27]: inactive; inhibition [28]: inactive; Activity [29]: inactive
C=C1[C@@H]2[C@H]3OC(=O)C(=C)[C@@H]3CCC(=C)[C@@H]2C[C@H]1O [ISOZALUZANIN C] | inactive | – | – | – | – | 20% | – | >40% | 20 | <20 | – | 20% | >40% | >40% | 20% | >40% | >40% | inactive | <20 | <20% | inhibition (INH) [2]: >40%; inhibition (INH) [3]: 20%; inhibition (INH) [4]: 20%; inhibition (INH) [5]: >40%; inhibition (INH) [6]: >40%; inhibition (INH) [8]: >40%; inhibition (INH) [30]: >40%; Activity [31]: >40%; Activity [32]: >40%; inhibition (INH) [33]: >40%; inhibition [14]: inactive; inhibition (INH) [15]: <20%; inhibition (INH) [25]: >40%; Activity [34]: >40%; inhibition (INH) [35]: >40%; Activity [36]: inactive
